pIC50: −log10 of the molar value. The source made the active and inactive calls. The calls are words filed in the database; no cut-off is given here.
Columns and labels:
[1] = target: Calcium/calmodulin-dependent protein kinase type II subunit gamma (Homo sapiens, UniProt Q13555); experiment: Inhibition of CAMK2g in human HeLa cells lysate pre incubated for 15 mins followed by ATP acyl phosphate probe addition and measured after 10 mins by LC-MS/MS analysis; assay type: subcellular
How it was run: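 KiNativ profiling in HeLa lysate (5 mg/mL total protein). Lysate incubated 15 min with inhibitor at 50, 10, 2, 0.8 or 0 μM. ATP or ADP acylphosphate probe then added (5 μM final) and reacted 10 min. Reaction stopped with urea and analysed by targeted MS, using up to four fragment ions per kinase peptide-probe conjugate. % inhibition taken against untreated lysate. Run in duplicate.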

[2] = target: Tyrosine-protein kinase Lyn (Homo sapiens, UniProt P07948); experiment: Inhibition of LYN in human HeLa cells lysate pre incubated for 15 mins followed by ATP acyl phosphate probe addition and measured after 10 mins by LC-MS/MS analysis; assay type: subcellular
[3] = target: Ribosomal protein S6 kinase beta-2 (Homo sapiens, UniProt Q9UBS0); experiment: Inhibition of P70S6KB in human HeLa cells lysate pre incubated for 15 mins followed by ATP acyl phosphate probe addition and measured after 10 mins by LC-MS/MS analysis; assay type: subcellular
[4] = target: Serine/threonine-protein kinase N2 (Homo sapiens, UniProt Q16513); experiment: Inhibition of PKN2 in human HeLa cells lysate pre incubated for 15 mins followed by ATP acyl phosphate probe addition and measured after 10 mins by LC-MS/MS analysis; assay type: subcellular
[5] = target: EKC/KEOPS complex subunit TP53RK (Homo sapiens, UniProt Q96S44); experiment: Inhibition of PRPK in human HeLa cells lysate pre incubated for 15 mins followed by ATP acyl phosphate probe addition and measured after 10 mins by LC-MS/MS analysis; assay type: subcellular
[6] = target: Tyrosine-protein kinase CSK (Homo sapiens, UniProt P41240); experiment: Inhibition of CSK in human HeLa cells lysate pre incubated for 15 mins followed by ADP acyl phosphate probe addition and measured after 10 mins by LC-MS/MS analysis; assay type: subcellular
[7] = target: Tyrosine-protein kinase Fyn (Homo sapiens, UniProt P06241); experiment: Inhibition of FYN in human HeLa cells lysate pre incubated for 15 mins followed by ADP acyl phosphate probe addition and measured after 10 mins by LC-MS/MS analysis; assay type: subcellular
[8] = target: Cyclin-dependent kinase 16 (Homo sapiens, UniProt Q00536); experiment: Inhibition of PCTAIRE1 in human HeLa cells lysate at 50 uM pre incubated for 15 mins followed by ADP acyl phosphate probe addition and measured after 10 mins by LC-MS/MS analysis relative to control; assay type: subcellular; conditions: time 25.0 min
[9] = target: Serine/threonine-protein kinase tousled-like 2 (Homo sapiens, UniProt Q86UE8); experiment: Inhibition of TLK2 in human HeLa cells lysate at 50 uM pre incubated for 15 mins followed by ADP acyl phosphate probe addition and measured after 10 mins by LC-MS/MS analysis relative to control; assay type: subcellular; conditions: time 25.0 min
[10] = Inhibition of SRPK1/2 in human HeLa cells lysate at 50 uM pre incubated for 15 mins followed by ADP acyl phosphate probe addition and measured after 10 mins by LC-MS/MS analysis relative to control; conditions: 25 min, condition cancer
[11] = target: Epidermal growth factor receptor (Homo sapiens, UniProt P00533); experiment: Inhibition of EGFR in human HeLa cells lysate at 2 uM pre incubated for 15 mins followed by ADP acyl phosphate probe addition and measured after 10 mins by LC-MS/MS analysis relative to control; assay type: subcellular; conditions: time 25.0 min
[12] = target: T1, Phosphorylase b kinase gamma catalytic chain, liver/testis isoform (Homo sapiens) (UniProt P15735); experiment: Inhibition of PHKg2 in human HeLa cells lysate at 50 uM pre incubated for 15 mins followed by ATP acyl phosphate probe addition and measured after 10 mins by LC-MS/MS analysis relative to control; assay type: subcellular; conditions: time 25.0 min
T1 sequence (whole entry): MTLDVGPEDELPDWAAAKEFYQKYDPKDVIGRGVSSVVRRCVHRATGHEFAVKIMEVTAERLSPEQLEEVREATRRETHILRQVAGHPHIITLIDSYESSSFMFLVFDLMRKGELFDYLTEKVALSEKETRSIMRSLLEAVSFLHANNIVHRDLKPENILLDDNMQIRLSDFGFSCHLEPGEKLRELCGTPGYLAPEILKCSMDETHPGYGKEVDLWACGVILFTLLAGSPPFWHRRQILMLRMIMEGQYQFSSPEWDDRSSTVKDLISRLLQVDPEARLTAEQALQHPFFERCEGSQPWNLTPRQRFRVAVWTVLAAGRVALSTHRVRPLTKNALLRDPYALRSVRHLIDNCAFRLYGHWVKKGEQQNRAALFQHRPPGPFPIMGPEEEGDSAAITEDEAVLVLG

[13] = target: Calcium/calmodulin-dependent protein kinase type II subunit delta (Homo sapiens, UniProt Q13557); experiment: Inhibition of CAMK2d in human HeLa cells lysate at 2 uM pre incubated for 15 mins followed by ATP acyl phosphate probe addition and measured after 10 mins by LC-MS/MS analysis relative to control; assay type: subcellular; conditions: time 25.0 min
How it was run: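 KiNativ-type profiling in HeLa lysate (5 mg/mL total protein). Lysate preincubated 15 min with inhibitor at 50, 10, 2, 0.8 or 0 μM, then ATP or ADP acylphosphate probe added (5 μM final) for 10 min. Reaction stopped with urea and analysed by targeted MS, using up to four fragment ions per kinase peptide-probe conjugate. % inhibition calculated against untreated lysate. Duplicate reactions.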

[14] = target: T2, Serine/threonine-protein kinase 4 (Homo sapiens) (UniProt Q13043); experiment: Inhibition of MST1 in human HeLa cells lysate at 2 uM pre incubated for 15 mins followed by ATP acyl phosphate probe addition and measured after 10 mins by LC-MS/MS analysis relative to control; assay type: subcellular; conditions: time 25.0 min
T2 sequence (whole entry): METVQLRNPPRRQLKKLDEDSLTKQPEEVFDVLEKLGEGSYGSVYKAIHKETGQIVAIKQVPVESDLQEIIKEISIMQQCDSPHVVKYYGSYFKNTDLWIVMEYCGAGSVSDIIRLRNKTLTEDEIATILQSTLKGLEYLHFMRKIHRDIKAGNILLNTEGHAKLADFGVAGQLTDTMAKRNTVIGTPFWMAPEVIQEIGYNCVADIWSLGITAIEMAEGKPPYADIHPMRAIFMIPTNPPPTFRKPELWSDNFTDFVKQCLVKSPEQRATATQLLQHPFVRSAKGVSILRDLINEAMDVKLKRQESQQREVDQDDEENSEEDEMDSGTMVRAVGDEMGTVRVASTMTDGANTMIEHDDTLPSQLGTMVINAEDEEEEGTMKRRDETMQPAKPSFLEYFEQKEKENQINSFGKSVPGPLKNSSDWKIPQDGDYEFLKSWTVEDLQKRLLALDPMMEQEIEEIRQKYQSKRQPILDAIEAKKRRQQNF

[15] = test system: HeLa; experiment: Antitumor activity against human HeLa cells xenografted in NOD/SCID mouse assessed as decrease in BrdU incorporation in cell nuclei in tumor at 50 mg/kg, ip by fluorescence microscopic analysis; assay type: functional, organism-based
How it was run: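 HeLa or LL/2 tumor sections from treated and control xenograft mice were stained with anti-BrdU antibody and DAPI and imaged by fluorescence microscopy. n = 6 mice, 9 slices.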

Sequence of Serine/threonine-protein kinase N2 (Q16513 whole entry): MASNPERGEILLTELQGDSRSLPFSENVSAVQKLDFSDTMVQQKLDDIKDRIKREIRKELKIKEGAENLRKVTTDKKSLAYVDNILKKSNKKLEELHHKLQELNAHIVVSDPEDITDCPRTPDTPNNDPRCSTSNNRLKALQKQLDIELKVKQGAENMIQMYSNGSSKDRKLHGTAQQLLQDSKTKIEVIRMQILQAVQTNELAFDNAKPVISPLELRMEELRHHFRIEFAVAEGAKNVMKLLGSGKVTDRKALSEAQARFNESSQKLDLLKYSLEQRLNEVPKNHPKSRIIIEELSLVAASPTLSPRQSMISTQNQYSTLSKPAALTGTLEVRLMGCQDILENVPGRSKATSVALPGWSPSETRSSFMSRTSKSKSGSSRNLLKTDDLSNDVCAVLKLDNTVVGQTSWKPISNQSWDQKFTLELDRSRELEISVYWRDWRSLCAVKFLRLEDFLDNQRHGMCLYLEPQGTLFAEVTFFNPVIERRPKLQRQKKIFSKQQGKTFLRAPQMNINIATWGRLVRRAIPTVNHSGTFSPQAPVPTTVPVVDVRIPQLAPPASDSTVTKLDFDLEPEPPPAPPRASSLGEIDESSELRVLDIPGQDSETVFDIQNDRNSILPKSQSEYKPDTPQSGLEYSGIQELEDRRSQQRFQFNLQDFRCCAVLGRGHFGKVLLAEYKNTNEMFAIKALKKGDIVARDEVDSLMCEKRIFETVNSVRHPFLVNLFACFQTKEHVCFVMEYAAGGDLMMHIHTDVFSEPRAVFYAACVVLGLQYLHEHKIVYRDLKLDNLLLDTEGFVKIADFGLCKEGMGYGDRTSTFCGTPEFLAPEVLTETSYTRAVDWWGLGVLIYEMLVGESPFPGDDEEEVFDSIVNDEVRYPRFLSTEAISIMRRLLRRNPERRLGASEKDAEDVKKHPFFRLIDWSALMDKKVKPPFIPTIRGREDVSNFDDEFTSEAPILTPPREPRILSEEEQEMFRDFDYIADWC
Sequence of Tyrosine-protein kinase Fyn (P06241 whole entry): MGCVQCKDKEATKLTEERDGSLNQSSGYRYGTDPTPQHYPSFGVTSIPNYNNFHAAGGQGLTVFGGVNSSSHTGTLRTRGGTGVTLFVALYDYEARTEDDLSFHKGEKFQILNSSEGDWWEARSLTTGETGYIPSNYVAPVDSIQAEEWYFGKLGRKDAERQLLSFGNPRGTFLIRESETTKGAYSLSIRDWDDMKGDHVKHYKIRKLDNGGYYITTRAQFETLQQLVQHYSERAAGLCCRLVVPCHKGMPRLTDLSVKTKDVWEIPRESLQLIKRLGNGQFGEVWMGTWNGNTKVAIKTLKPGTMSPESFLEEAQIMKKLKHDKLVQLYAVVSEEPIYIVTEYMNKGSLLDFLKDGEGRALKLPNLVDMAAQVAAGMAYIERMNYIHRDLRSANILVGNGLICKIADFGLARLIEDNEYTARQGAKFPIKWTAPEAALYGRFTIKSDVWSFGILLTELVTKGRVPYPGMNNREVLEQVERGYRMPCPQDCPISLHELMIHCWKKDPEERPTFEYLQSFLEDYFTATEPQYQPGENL
Sequence of Epidermal growth factor receptor (P00533 whole entry, canonical isoform): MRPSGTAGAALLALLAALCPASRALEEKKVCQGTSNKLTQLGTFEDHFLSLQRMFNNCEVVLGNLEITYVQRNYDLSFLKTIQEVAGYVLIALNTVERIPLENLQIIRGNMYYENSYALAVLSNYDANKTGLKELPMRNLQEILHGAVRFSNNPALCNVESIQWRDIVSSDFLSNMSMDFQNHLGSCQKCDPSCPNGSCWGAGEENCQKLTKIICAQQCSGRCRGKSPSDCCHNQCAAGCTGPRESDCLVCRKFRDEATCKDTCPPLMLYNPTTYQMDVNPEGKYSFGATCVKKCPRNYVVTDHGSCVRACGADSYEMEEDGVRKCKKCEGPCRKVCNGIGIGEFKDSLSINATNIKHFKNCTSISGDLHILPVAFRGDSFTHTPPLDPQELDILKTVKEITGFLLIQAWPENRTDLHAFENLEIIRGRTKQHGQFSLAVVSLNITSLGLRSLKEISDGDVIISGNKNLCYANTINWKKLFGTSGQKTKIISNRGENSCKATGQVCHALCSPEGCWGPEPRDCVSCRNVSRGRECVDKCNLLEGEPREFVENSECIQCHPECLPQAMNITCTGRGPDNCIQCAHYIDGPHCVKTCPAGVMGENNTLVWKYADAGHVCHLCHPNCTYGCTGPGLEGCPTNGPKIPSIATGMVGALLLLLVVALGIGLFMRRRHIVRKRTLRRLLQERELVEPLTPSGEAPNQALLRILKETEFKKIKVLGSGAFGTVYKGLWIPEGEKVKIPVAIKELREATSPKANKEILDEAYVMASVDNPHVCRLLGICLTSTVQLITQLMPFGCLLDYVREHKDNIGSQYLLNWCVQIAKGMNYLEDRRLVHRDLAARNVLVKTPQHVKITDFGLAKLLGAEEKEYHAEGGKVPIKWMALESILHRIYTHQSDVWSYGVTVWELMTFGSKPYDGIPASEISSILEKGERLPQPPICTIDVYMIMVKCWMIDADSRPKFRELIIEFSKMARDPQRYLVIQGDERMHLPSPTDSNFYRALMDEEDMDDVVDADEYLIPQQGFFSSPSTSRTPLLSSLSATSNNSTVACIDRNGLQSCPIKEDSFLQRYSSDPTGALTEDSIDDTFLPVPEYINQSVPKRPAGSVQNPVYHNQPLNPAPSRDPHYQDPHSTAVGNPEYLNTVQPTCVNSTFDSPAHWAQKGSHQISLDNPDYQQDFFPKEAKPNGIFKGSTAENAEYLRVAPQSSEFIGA
Sequence of Cyclin-dependent kinase 16 (Q00536 whole entry): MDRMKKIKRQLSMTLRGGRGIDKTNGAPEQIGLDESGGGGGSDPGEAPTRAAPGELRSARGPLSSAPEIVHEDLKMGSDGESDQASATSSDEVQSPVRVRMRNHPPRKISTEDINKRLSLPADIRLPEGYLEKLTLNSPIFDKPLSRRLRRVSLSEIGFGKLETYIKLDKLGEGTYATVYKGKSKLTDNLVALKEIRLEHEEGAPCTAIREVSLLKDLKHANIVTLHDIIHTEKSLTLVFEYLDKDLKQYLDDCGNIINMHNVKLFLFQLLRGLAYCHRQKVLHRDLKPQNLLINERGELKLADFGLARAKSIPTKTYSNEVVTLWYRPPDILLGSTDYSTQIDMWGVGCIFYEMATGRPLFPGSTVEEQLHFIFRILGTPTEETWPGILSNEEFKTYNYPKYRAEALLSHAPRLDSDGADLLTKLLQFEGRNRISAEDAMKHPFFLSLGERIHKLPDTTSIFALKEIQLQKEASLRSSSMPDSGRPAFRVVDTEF
Sequence of Calcium/calmodulin-dependent protein kinase type II subunit delta (Q13557 whole entry, the tested form may be a part): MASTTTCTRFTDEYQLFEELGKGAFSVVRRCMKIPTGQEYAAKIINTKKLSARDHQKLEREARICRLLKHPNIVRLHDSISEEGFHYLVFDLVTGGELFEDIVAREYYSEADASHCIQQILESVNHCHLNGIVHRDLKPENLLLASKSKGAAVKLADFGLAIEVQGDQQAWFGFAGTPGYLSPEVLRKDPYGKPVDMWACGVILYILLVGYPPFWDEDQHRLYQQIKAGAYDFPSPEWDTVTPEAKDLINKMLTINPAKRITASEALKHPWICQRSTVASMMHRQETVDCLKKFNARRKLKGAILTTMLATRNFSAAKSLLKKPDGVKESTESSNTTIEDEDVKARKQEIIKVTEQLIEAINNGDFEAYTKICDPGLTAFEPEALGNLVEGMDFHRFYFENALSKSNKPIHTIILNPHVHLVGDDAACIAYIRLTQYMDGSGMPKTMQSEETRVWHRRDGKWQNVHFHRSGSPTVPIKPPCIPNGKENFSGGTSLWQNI
Sequence of Calcium/calmodulin-dependent protein kinase type II subunit gamma (Q13555 whole entry, the tested form may be a part): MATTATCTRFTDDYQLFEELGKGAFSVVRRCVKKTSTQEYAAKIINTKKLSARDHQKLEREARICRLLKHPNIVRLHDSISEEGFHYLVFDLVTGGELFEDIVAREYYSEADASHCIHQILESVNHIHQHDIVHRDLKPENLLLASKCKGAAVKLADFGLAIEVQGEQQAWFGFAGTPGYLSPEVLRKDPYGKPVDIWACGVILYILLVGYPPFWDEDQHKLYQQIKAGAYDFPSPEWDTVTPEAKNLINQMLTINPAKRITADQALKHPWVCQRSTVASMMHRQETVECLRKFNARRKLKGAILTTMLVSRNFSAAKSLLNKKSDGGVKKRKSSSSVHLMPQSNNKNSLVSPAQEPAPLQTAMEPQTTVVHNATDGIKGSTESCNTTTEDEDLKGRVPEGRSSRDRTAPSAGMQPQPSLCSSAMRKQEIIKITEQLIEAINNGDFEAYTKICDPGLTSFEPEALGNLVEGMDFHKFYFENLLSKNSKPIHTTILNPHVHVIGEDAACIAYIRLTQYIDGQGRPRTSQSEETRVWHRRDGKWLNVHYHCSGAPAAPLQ
Sequence of Serine/threonine-protein kinase tousled-like 2 (Q86UE8 whole entry, looked up): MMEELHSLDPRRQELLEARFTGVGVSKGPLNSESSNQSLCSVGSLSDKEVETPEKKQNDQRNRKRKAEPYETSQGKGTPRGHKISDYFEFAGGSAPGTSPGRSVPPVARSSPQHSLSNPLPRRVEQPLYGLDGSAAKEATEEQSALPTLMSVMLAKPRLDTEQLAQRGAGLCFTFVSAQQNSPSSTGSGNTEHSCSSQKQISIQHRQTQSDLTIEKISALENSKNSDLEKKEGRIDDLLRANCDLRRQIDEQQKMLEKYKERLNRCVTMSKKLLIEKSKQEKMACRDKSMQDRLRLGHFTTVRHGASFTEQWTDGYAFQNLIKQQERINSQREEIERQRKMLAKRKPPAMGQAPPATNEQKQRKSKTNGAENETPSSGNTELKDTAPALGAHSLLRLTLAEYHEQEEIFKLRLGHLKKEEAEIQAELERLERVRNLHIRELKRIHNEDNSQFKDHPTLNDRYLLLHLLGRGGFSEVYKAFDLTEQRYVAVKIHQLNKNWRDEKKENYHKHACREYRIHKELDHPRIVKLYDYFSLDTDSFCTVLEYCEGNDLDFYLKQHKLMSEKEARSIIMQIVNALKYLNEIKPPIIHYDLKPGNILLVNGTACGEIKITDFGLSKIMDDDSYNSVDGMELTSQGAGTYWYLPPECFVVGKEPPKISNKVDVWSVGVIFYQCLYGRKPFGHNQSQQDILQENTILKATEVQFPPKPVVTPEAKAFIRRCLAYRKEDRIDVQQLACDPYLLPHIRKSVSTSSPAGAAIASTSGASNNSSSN

**Q.** What does the source list for CCOc1cc(N2CCC(O)CC2)ccc1Nc1ncc2c(n1)N(C)c1ccccc1C(=O)N2C?
**A.** pIC50 [1]: < 4.30; pIC50 [2]: < 4.30; pIC50 [3]: < 4.30; pIC50 [4]: < 4.30; pIC50 [5]: < 4.30; pIC50 [6]: < 4.30; pIC50 [7]: < 4.30; inhibition [8]: 11.3%; inhibition [9]: -2.4%; inhibition at 50 µM [10]: -53.5%; inhibition [11]: 12.2%; inhibition [12]: 8.5%; inhibition [13]: -1.1%; inhibition [14]: 2.2%; Activity [15]: Active

Source: ChEMBL document CHEMBL5661979, “Pharmacological inhibition of BMK1 suppresses tumor growth through promyelocytic leukemia protein” (Cancer Cell, 2010)
